Published values gathered from unrelated publications.
Protocols differ between the studies behind these lines. pIC50: −log10 of the molar value.
Read-out: cell growth or viability

Structure (SMILES) | cell line | assay | setting | endpoint | value
Cc1ncsc1-c1ccc([C@H](C)NC(=O)[C@@H]2C[C@@H](O)CN2C(=O)[C@@H](c2cc(N3CCC(CN4CCC(OC5CC(Oc6cc(N7C8CCC7CN(c7cc(-c9ccccc9O)nnc7N)C8)ccn6)C5)CC4)CC3)no2)C(C)C)cc1 (stereo partly shown) | LNCaP | ATP luminescence | 7 days | pIC50 | 8.49
N#C[Se]Cc1cc(=O)oc2cc(O)ccc12 | T47D | SRB |  | GI50 | 35000 nM
COC(=O)c1cc(C(C)=NNc2nc(-c3ccc(S(=O)(=O)F)cc3)cs2)ccc1O | T47D | MTT | 96 h | pIC50 | 4.58
O=[N+]([O-])c1ccc(NCCCCCCN=C=S)c2nonc12 | T47D | MTT | 24 h | pIC50 | 5.92
CC(=O)c1c(C)c2cnc(Nc3ccc(C4CCN(CCS(C)(=O)=O)CC4)cn3)nc2n(C2CCCC2)c1=O | T47D | ATP luminescence | 72 h | pIC50 | 6.75
Cc1cc(=O)oc2cc(OCCCC[Se]C#N)ccc12 | MIA PaCa-2 | SRB |  | GI50 | 2600 nM
O=C1c2ccccc2-c2c3c(cc4ccnc1c24)OCO3 | T47D | MTT | 75 h | pIC50 | 4.80
N.N.[Cl][Pt][Cl] | JVM-3 | ATP luminescence | 10 µM, 72 h | inhibition | 100%
C[S+]([O-])CCCCN=C=S (stereo not shown) | T47D | MTT | 24 h | pIC50 | 4.52
CC[C@@]1(O)C(=O)OCc2c1cc1n(c2=O)Cc2cc3ccccc3nc2-1 | MIA PaCa-2 | SRB | 48 h | pIC50 | 6.82
